According to the EternaBench riboswitch data:

Test system: MS2 coat protein
Assay: apparent Kd, MS2 coat protein; higher = weaker binding; RNA-MaP array; FMN 200 µM where present
How it was run: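 The titrant was SNAP-549-labelled MS2 coat protein, run from 0.7 or 1.5 nM in doubling steps to 3 µM. It was applied to designs transcribed by stalled E. coli RNA polymerase on Illumina sequencing-chip clusters, without ligand first and then with constant ligand, in 100 mM Tris-HCl pH 7.5, 80 mM KCl, 4 mM MgCl2, BSA, DTT, yeast tRNA and Tween-20. The apparent Kd is the median of filtered per-cluster binding-curve fits, with green signal normalised to red-channel RNA signal and control-cluster median Fmax.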

[1] = designed as: OFF switch for flavin mononucleotide, no ligand
[2] = ligand present: flavin mononucleotide, designed as: OFF switch for flavin mononucleotide
[3] = designed as: ON switch for flavin mononucleotide, no ligand
[4] = ligand present: flavin mononucleotide, designed as: ON switch for flavin mononucleotide

Row | Sequence | apparent Kd [1] | apparent Kd [2] | apparent Kd [3] | apparent Kd [4]
1 | UUUCUCGUUGUGAGGAUAUCGUUUUUGUUUUGGAUCGAGAAGGCACAUGAGGAUCACCCAUGUUUGUUGUGGUU | 119 nM | 87.7 nM | – | –
2 | GGACAUUUACAGAAGGGCAAGUUUUAUAGUGAAUAUUUAGUUCUGACUUGCAGGAUAUGUUGAACAUGAGGAUCACCCAUGUCC | – | – | 16.4 nM | 10.5 nM
3 | GUAGCUAUCGGAGGAUAUUCAUAGCGGAAACGGACAUGAGGAUCACCCAUGUGGCGAAAGCCUUGGGAGAAGGCCGAUAGCUAC | – | – | 39.6 nM | 8.1 nM
4 | GUGGUCAGACAUGAGGAUCACCCAUGUGGAAUAAAUAAGGAGAAGGAUAUAGAAUAUAGGAUAUACUAGAAGGUCUGGUUGGUG | – | – | 67.3 nM | 73.1 nM
5 | AUUAUUGACAUAGGAUAUUGUUACAUGAGGAUCACCCAUGUUAUUUGGGAAUUAGGAAUAUUUUACAAGAAGGAUGUUGUUACA | – | – | 106 nM | 72.5 nM
6 | AGCUGGUUAGGAUAUACAUGAGGAUCACCCAUGUUAAAAAAAAAAAAAAGAUUAAAGUGUAGAAGGGAUUAGUA | 40.4 nM | 37.1 nM | – | –
7 | ACAUGAGGAUCUCCCAUGUAAAAUUAGGAUAUAUGACUGCACAUGAGGAUCACCCAUGUUUUACCGUAGAAGGGAUAAAUAAUU | – | – | 867 nM | 855 nM
8 | CGCAAGUAUACAUGAGGAUCACCCAUGUCAAUCAUGGUAUUCAGAAGGUACAAUUCAAUAUAUAGUAAGGAUAUGAAAUUUGCG | – | – | 107 nM | 112 nM
9 | AAUAUAAGAGCUGGUCUCAAAAGAACAUGAGGAUCACCCAUGUAGGAUAUCAGCACGAUAAGUGCUGAGAAGGACAUCCAGCUC | 14.5 nM | 18.6 nM | – | –
10 | GUCCCGAGGGAGAAGGGCUAGGAGGUCCAGCUUAUGUGUGUUGCAACAUGAGGAUCACCCAUGUAGCAGGAUAUCCCUUGUACA | 52.2 nM | 219 nM | – | –
11 | GAGCGAAAGCUCAAUGUCGAUAGCAGAAGGACAUGUAAAACCAUGAAAACAUGAGGAUCACCCAUGUAGGAUAUGCUAUCGACU | 9.7 nM | 95.8 nM | – | –
12 | GCACGGCAUGUAGGAUAUCGAGCGCCGGGCGCUCGAGAAGGACAUGAGGAUCACCCAUGUACUCUCAGUGAGAGAGUGCUGUGC | 18.7 nM | 31.8 nM | – | –
13 | CUUUUGUGAGGAUAUCAGUAGUAAAUAAAUAAAAUUAUUACUGAGAAGGCACAUGAGGAUCACCCAUGUUCCUC | 40.1 nM | 192 nM | – | –
14 | GCCUUACCGGUCAGGAUAUACAUUUGUUACUCUUUGUAGAAGGGACAUGAGGAUCACCCAUGUACAUUACAUUC | 19.1 nM | 19.2 nM | – | –
15 | GGACAUUUACAGAAGGGCAAUUUAUUUAUUGAUUAUUUAGUUCUGUUUUGCAGGAUAUGUUUUACAUGAGGAUCACCCAUGUCC | – | – | 66.8 nM | 36.2 nM
16 | AUAUCCUAGAUAGGAUAUACUGAGGUUGAAUGGGUAGAAGGAUCGUUAGGGAAGACUACAUGAGGAUCACCCAUGUUGUUUAUU | – | – | 116 nM | 92.9 nM
17 | GAUAGGACAGAGAAGGACAUAGCUAGAGAUACUAGCAUACGAACCUUUACAUGAGGAUCACCCAUGUAGGAUAUCUGUCCUAUC | 5.43 nM | 6.78 nM | – | –
18 | CAGACACAUGAGGAUCACCCAUGUGAGGAUAUGCGUACGUUGUCCGUAGGCGACGUGCGCAGAAGGCGCAUUGG | 110 nM | 252 nM | – | –
19 | UCACGGGAUUGAGGAUAUAUAUAAAUUUAUACAAUAGAAGGCAAAUUUUUAGUUUUUUCACUUUACAUGAGGAUCACCCAUGUU | 26.2 nM | 24.2 nM | – | –
20 | CCGAAUGUCACAGGAUAUGGUCCGGGCUCACGACCAGAAGGGUGAUCUCACAUGAGGAUCACCCAUGUGUAGGCGUUAGGCUAC | – | – | 35.3 nM | 114 nM
21 | GGAUAGGACAGAGGAUAUACGUGCUAGAGAUACUAGCCAAAUUUCCUCACAUGAGGAUCACCCAUGUAGAAGGCUGUCCUAUCG | 6.86 nM | 84.5 nM | – | –
22 | UCAUAUAUACAAGGAUAUCAAUUAUUUACACAUCCUACAUGAGGAUCACCCAUGUUUUAAUAUUUUGAGAAGGUGUAAUGUCGG | – | – | 24 nM | 30.7 nM
23 | AUAUCUCUAUAAGUUCCAAUACGAACAUGAGGAUCACCCAUGUAGGAUAUGCUAGAAGUAGAGUUGCAGAAGGACAAGUACCUU | 7.48 nM | 6.75 nM | – | –
24 | UACGUACAGAAGAACUCCGGAUCUAGAAGGGACAUGAGGAUCACCCAUGUACCGUUGAUUGCUUGUCAGGAUAUAGACCCGGCC | 6.07 nM | 14.2 nM | – | –

Row | Sequence | apparent Kd [1] | apparent Kd [2] | apparent Kd [3] | apparent Kd [4]
25 | UCGUGAAUAGAGGAUAUAUUAAUAUUUAAAACAAUAGAAGGCUAAACAUGAGGAUCACCCAUGUAAAUGGUUUU | 28.1 nM | 116 nM | – | –
26 | UUAAAUCAUGUAGGAUAUGCAUGGCGAAGCUACGCAGAAGGACAUGAGGAUCACCCAUGUUCUAGCGUCUGAGUUCAGAUGCAA | 20.9 nM | 41.7 nM | – | –
27 | CAAAAGGAAGGAUAUACAUGUUAAUUAUCCGAAGAUGUCGUACAUGAGGAUCACCCAUGUAGAAGGUCCAAAAC | 30.3 nM | 78.7 nM | – | –
28 | GUCCCUACAUGAGGAUCACCCAUGUGGGCGGUAAGGAGCCCACAGGAUAUGCGAAGUAGGACAUAGCAGAAGGGUGGUGUUCAG | – | – | 146 nM | 97.3 nM
29 | ACGAAGAUACAGAAGGGUAUAUUAGUUAAUUAUAAUUUGGUUAUGCACUACAGGAUAUGUUUAACAUGAGGAUCACCCAUGUUC | – | – | 13.9 nM | 10.8 nM
30 | CUUUUGUGAGGAUAUCAGUGGUAAUACAAUAGUAUUACUACUGAGAAGGCACAUGAGGAUCACCCAUGUUCCUC | 44.5 nM | 220 nM | – | –
31 | AAAUCACAUGAGGAUCACCCAUGUGAGGAUAUGAUACUAUGUACUUCGGUACAUAGUAUCAGAAGGCAUGUGGA | 32 nM | 36.8 nM | – | –
32 | GUUUUAUAGAUCCAUUUUAACAACAUGAGGAUCACCCAUGUGCAGGAUAUCGUUUGUUUUAUAUUCGAGAAGGGCAAAUUCAUU | 44.3 nM | 102 nM | – | –
33 | CAAGGGCAUGAGAAGGCAUAAUUUAUAAUACCACAUGUUUACAUGAGGAUCACCCAUGUUACCUAUGAGGAUAUCAUGCCUACA | 14.3 nM | 13.1 nM | – | –
34 | UUAUUAUAUGUAGGAUAUGCAUAUUAUUAUUAUGCAGAAGGACAUGAGGAUCACCCAUGUAUAUUAUUAUUAUAUAUUGUAUAU | 27.8 nM | 43.2 nM | – | –
35 | GAUGUAUUCGUAGGAUAUCCGUCGCCACCGUGUGGAGAAGGACGAACAUGAGGAUCACCCAUGUAUCAUGGUGUAGACACUUUC | 142 nM | 190 nM | – | –
36 | ACGGAGUCAGGAUAUUUAGAGCGUUGGCAAUGCUAGCGCAUGGAGAAGGGACAUGAGGAUCACCCAUGUUUGGA | 39.9 nM | 39.9 nM | – | –
37 | UUAGCAACAUGAGGAUCACCCAUGUAGGAUAUCGCUAUUGUAAUCAUGAAACAUGAUUACAAUAGCGAGAAGGACAUAUGCUCC | 7.17 nM | 10.6 nM | – | –
38 | GCCAGGUGGGUAGGAUAUGGCUAUGUCUCAUUGCUAGAAGGACCAACUGCUACAUGAGGAUCACCCAUGUCGUAGUGCACCCGG | – | – | 78.9 nM | 25.4 nM
39 | ACAUGAGGAUCACCCAUGUGUCAACCAGAAGGCACAUUACGUAUUUCUAUGUGUGCGUAAAUAAGUGAGGAUAUGGAUAAUAGA | – | – | 11.2 nM | 7.21 nM
40 | UGGUACUAGGGAGGAUAUGGGAAGAUACAUGAGGAUCACCCAUGUUUAAGAAUGUCGAGAGGCAACUAGAAGGCCCUAGUACCU | – | – | 504 nM | 19.4 nM
41 | UCAUUUCAGUAAGGAUAUUAAAACAUGACGAUACAUGAGGAUCACCCAUGUUAAGAAGGUACUAAUACAUAUAAUGCAAUGUUC | 16 nM | 15 nM | – | –
42 | AUAUUUAAUAUAGGAUAUAGGAAGAAUGAUGAACUAGAAGGAUAACAUACAUGAGGAUCACCCAUGUCCCAUGUGAUCACCCAU | 321 nM | 338 nM | – | –
43 | CGCAACUCAGAUCUUUUGAACAUGAGGAUCACCCAUGUAUUGAGAAGGAGCUGGAAGAGAGACAGCUAGGAUAUCAGAGUUGCG | 5.4 nM | 5.73 nM | – | –
44 | AACGAAAGCCAAGGAUAUGCAGGUGACAUGAGGAUCACCCAUGUGGAUUGUGAUCCUUAACUGAUGCAGAAGGUGGAUCUGUUG | 513 nM | 322 nM | – | –
45 | UCAUCAACGGGCGGGUCGGUUGGACAUGAGGAUCACCCAUGUAGAAGGACCGGUGGACUCCGGCGGUAGGAUAUACAUAUGGUG | 29.2 nM | 36.7 nM | – | –
46 | AAAACCUCAUGAGGAUAUCCAACAUGAGGAUCACCCAUGUUAGUCUCAGUACUAGAUACUUGAGAGGAGAAGGCAUGCCAGGGC | – | – | 97 nM | 31.6 nM
47 | GGUACUCAAAGAGUACCAAUACGAACAUGAGGAUCACCCAUGUAGGAUAUGCUACUCAAAGAGUAGCAGAAGGACAUGUGCCUC | 418 nM | 38.5 nM | – | –
